Test results from ChEMBL document CHEMBL1135527, “Synthesis and evaluation of 2'-substituted 4-(4'-carboxy- or 4'-carboxymethylbenzylidene)-N-acylpiperidines: highly potent and in vivo active steroid 5alpha-reductase type 2 inhibitors” (J Med Chem, 2002).

Experiments:
[1] = molecular target: T1, 3-oxo-5-alpha-steroid 4-dehydrogenase 1 (Rattus norvegicus, UniProt P24008); assay: Inhibition of Steroid 5-alpha-reductase type I from rat ventral prostate (RVP); type: tissue-based, Prostate gland
T1 sequence (P24008 whole entry): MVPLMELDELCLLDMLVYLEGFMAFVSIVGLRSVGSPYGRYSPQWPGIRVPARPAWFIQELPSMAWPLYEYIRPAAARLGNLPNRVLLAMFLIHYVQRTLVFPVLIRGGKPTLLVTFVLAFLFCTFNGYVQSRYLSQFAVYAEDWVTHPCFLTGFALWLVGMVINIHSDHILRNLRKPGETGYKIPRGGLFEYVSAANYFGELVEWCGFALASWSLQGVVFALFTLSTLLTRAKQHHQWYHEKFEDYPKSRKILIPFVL
Procedure, shortened: (§1)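 Rat ventral prostate 105000g pellet made in 20 mM phosphate pH 6.6 with […] and 1 mM DTT at 0–4 °C. About 250 μg protein incubated 30 min at 37 °C in 40 mM phosphate pH 6.6 with 200 μM NADPH, 0.21 μM [1,2-³H]testosterone and 2% DMSO. Ether extraction, radio-HPLC of T and DHT. % inhibition at 10 μM or IC50; duplicates.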

[2] = molecular target: T2, 3-oxo-5-alpha-steroid 4-dehydrogenase 2 (Homo sapiens, UniProt P31213); assay: Inhibition of Steroid 5-alpha-reductase type 2 from human benign prostatic hyperplasia (BPH) tissue
T2 sequence (P31213 whole entry): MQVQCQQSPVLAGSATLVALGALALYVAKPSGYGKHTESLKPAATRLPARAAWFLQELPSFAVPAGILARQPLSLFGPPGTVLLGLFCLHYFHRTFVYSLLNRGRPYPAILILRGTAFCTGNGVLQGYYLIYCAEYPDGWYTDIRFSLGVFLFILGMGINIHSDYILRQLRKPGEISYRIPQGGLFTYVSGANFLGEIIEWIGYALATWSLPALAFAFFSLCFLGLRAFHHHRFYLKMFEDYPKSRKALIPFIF
Procedure, shortened: (§2)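 Human BPH prostate 105000g pellet (nuclei, mitochondria, microsomes) prepared in citrate buffer pH 5.5. Incubation of about 125 μg protein for 30 min at 37 °C in 40 mM citrate pH 5.5 with 100 μM NADPH, 0.21 μM [1,2-³H]testosterone and 2% DMSO. Reaction stopped with NaOH, steroids extracted with ether, T/DHT separated by radio-HPLC. Single 10 μM test or IC50; duplicates.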

[3] = molecular target: T3, 3-oxo-5-alpha-steroid 4-dehydrogenase 1 (Homo sapiens) (UniProt P18405); assay: Inhibition of Steroid 5-alpha-reductase type I of human DU 145 prostatic tumor cell line, at 10 uM
T3 sequence (whole entry): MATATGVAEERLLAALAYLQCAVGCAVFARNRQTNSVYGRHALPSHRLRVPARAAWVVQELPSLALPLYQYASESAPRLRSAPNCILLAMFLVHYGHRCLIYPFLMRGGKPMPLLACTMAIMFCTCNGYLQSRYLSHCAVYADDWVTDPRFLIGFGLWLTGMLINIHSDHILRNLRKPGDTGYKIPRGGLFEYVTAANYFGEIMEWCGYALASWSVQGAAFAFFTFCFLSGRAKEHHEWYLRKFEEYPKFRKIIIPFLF
Procedure, shortened: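 Intact DU145 cells (type 1 source) seeded at 180 000/well and left to adhere overnight. Compound added in DMSO to complete medium, then 6 h at 37 °C in 5% CO2 with [³H]androstenedione, 5 nM. Medium extracted twice with ether, steroids separated by radio-HPLC. Product formed expressed as % of triplicate no-inhibitor controls; screened at 10 μM.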

[4] = molecular target: T4, 3-oxo-5-alpha-steroid 4-dehydrogenase 2 (Rattus norvegicus, UniProt P31214); assay: (§3) Inhibition of Steroid 5-alpha-reductase type 2 of rat ventral prostate (RVP); type: tissue-based, Prostate gland
T4 sequence (P31214 whole entry): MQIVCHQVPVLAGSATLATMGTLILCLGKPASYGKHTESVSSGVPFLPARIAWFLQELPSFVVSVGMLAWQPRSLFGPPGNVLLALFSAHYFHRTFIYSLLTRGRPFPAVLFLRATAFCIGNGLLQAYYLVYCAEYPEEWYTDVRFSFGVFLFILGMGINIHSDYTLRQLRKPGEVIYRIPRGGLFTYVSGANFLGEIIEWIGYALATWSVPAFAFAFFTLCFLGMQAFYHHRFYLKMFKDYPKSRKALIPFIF
Procedure, shortened: (§4)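 Type 2 source: rat ventral prostate homogenized in citrate buffer pH 5.5, 105000g pellet. About 250 μg protein incubated 30 min at 37 °C in 40 mM citrate pH 5.5 with 200 μM NADPH, 0.21 μM [1,2-³H]testosterone and 2% DMSO. NaOH stop, ether extraction, radio-HPLC of T/DHT. Result given as % inhibition at 10 μM or IC50, run in duplicate.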

[5] = molecular target: T5, 3-oxo-5-alpha-steroid 4-dehydrogenase 1 (Rattus norvegicus) (UniProt P24008); assay: Inhibition of Steroid 5-alpha-reductase type I of rat ventral prostate (RVP); type: tissue-based; design: concentration or dose not given beside the values; conditions: Prostate gland, concentration not given here; procedure, shortened: as §1
T5 sequence (whole entry): T1 sequence (P24008 whole entry)

[6] = molecular target: T6, 3-oxo-5-alpha-steroid 4-dehydrogenase 2 (Rattus norvegicus) (UniProt P31214); assay: as §3; design: concentration or dose not given beside the values; conditions: Prostate gland, concentration not given here; procedure, shortened: as §4
T6 sequence (whole entry): T4 sequence (P31214 whole entry)

[7] = molecular target: 3-oxo-5-alpha-steroid 4-dehydrogenase 2 (Homo sapiens, UniProt P31213); assay: In vitro inhibitory activity against Steroid 5-alpha-reductase type 2 of human benign prostatic hyperplasia (BPH) tissue; procedure, shortened: as §2
[8] = molecular target: T7, 3-oxo-5-alpha-steroid 4-dehydrogenase 2 (Homo sapiens) (UniProt P31213); assay: Percent of inhibition at 10 benign prostatic hyperplasia (BPH) tissue; conditions: concentration not given here; procedure, shortened: as §2
T7 sequence (whole entry): T2 sequence (P31213 whole entry)

[9] = molecular target: T1, 3-oxo-5-alpha-steroid 4-dehydrogenase 1; assay: In vitro inhibitory activity against Steroid 5-alpha-reductase type I of rat ventral prostate (RVP); type: tissue-based, Prostate gland; procedure, shortened: as §1
Rattus norvegicus [10] = assay: Mean percentage of inhibition of the T-induced hypertrophic response was calculated according to the equation %inhibition = 100 x (Ct-D)/(Ct-Cc) at a dose 11.8 mg/kg by subcutaneous administration; type: functional; conditions: sc
Procedure, shortened: (§5)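 Male rats castrated at 21 days old by scrotal incision under ether anaesthesia; eight groups of eight. One week later, testosterone propionate 1 mg/kg and test agent or vehicle in oil given once daily for 4 days. Testosterone and test agent were given by separate sc injections, or the test agent was given orally. Test doses 11.3–12.2 mg/kg, 10 times equimolar to finasteride 1 mg/kg.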

Rattus norvegicus [11] = assay: In vivo ventral prostate weights in juvenile castrated rats treated with testosterone propionate (11.3 mg/kg) compound, by subcutaneous administration; type: functional, Prostate gland; procedure, shortened: as §5
Rattus norvegicus [12] = assay: In vivo ventral prostate weights in juvenile castrated rats treated with testosterone propionate (1 mg/kg); type: functional, Prostate gland; procedure, shortened: as §5

| SMILES | IC50 [1] [µM] | IC50 [2] [µM] | inhibition [3] [%] | IC50 [4] [µM] | inhibition [5] [%] | inhibition [6] [%] | further results |
| --- | --- | --- | --- | --- | --- | --- | --- |
| O=C(O)c1ccc(C=C2CCN(C(=O)CC(c3ccccc3)c3ccccc3)CC2)cc1 | 1.6 | 1.1 | 8 | 0.88 |  |  |  |
| O=C(O)c1ccc(C=C2CCN(C(=O)C(C3CCCCC3)C3CCCCC3)CC2)cc1 |  |  | 46 |  | 51 |  |  |
| O=C(O)Cc1ccc(C=C2CCN(C(=O)C(C3CCCCC3)C3CCCCC3)CC2)c(F)c1 |  |  | 4 |  |  |  |  |
| COc1cc(C(=O)O)ccc1C=C1CCN(C(=O)C(C2CCCCC2)C2CCCCC2)CC1 |  | 0.13 | 5 |  | 55 | 43 |  |
| O=C(O)Cc1ccc(C=C2CCN(C(=O)C(c3ccccc3)c3ccccc3)CC2)cc1 | 4.5 |  |  |  |  | 63 | IC50 [7]: 0.075 µM |
| O=C(O)c1ccc(C=C2CCN(C(=O)N(c3ccccc3)c3ccccc3)CC2)cc1 | 0.54 | 0.83 | 22 | 0.69 |  |  |  |
| O=C(O)Cc1ccc(C=C2CCN(C(=O)C(C3CCCCC3)C3CCCCC3)CC2)cc1 |  | 0.006 | 6 |  | 66 | 56 |  |
| O=C(O)c1ccc(C=C2CCN(C(=O)C34CC5CC(CC(C5)C3)C4)CC2)c(F)c1 | 2.7 | 0.21 | 20 | 3.5 |  |  |  |
| CC(C)(C)OC(=O)N1CCC(Oc2ccc(C(=O)O)cc2)CC1 |  |  | 2 |  | 4 | 12 | inhibition [8]: 7.8% |
| O=C(O)c1ccc(C=C2CCN(C(=O)C(C3CCCCC3)C3CCCCC3)CC2)c(F)c1 |  | 0.011 |  | 3 |  |  | IC50 [9]: 1.8 µM |
| O=C(O)c1ccc(OC2CCN(C(=O)C34CC5CC(CC(C5)C3)C4)CC2)cc1 |  | 0.43 | 7 |  | 18 | 21 |  |
| CCC(=O)O[C@H]1CC[C@H]2[C@@H]3CCC4=CC(=O)CC[C@]4(C)[C@H]3CC[C@]12C.O=C(O)c1ccc(C=C2CCN(C(=O)C(C3CCCCC3)C3CCCCC3)CC2)c(F)c1 |  |  |  |  |  |  | inhibition in vivo at 11.8 mg/kg (Rattus norvegicus [10]): 47%; Weight (Rattus norvegicus [11]): 28.6 (mg of prostate) (100g of body weight)-1 |
| O=C(O)c1ccc(C=C2CCN(C(=O)C(c3ccccc3)c3ccccc3)CC2)cc1 | 3.4 | 0.53 | 26 | 0.37 |  |  |  |
| CCC(=O)O[C@H]1CC[C@H]2[C@@H]3CCC4=CC(=O)CC[C@]4(C)[C@H]3CC[C@]12C [TESTOSTERONE PROPIONATE] |  |  |  |  |  |  | Weight (Rattus norvegicus [12]): 41.6 (mg of prostate) (100g of body weight)-1 |
